This is an account of results in ChEMBL document CHEMBL5055620, “Design, Synthesis, and Structural Characterization of Lysine Covalent BH3 Peptides Targeting Mcl-1” (J Med Chem, 2021).

Active and inactive are the calls of the source. The rule behind the calls is not given here. Non-standard residues stand in square brackets, D forms with d. Residues, ends and D or L forms follow the SMILES beside them. ξ: configuration not given here. *: point of attachment. Benzoyl(2-OMe,5-SO2F) = COc1ccc(S(=O)(=O)F)cc1C(=O)*; Benzoyl(3-SO2F) = O=C(c1cccc(S(=O)(=O)F)c1)*; Benzoyl(4-SO2F) = O=C(c1ccc(S(=O)(=O)F)cc1)*; X1 = Cc1ccc(S(=O)(=O)F)cc1C(=O)*; hSer = N[C@@H](CCO)C(=O)O; Nle = CCCC[C@H](N)C(=O)O; Dap = NC[C@H](N)C(=O)O; ξAbu = CCC(N)C(=O)O

The target in data set [1] is T1, Induced myeloid leukemia cell differentiation protein Mcl-1 (Homo sapiens, UniProt Q07820). Put plainly: Inhibition of human Mcl-1 (172 to 323 residues) expressed in Escherichia coli BL21 using biotinylated-BH3 peptide as substrate measured after 2 hrs by DELFIA displacement assay.
T1 sequence (Q07820 whole entry, the tested form may be a part): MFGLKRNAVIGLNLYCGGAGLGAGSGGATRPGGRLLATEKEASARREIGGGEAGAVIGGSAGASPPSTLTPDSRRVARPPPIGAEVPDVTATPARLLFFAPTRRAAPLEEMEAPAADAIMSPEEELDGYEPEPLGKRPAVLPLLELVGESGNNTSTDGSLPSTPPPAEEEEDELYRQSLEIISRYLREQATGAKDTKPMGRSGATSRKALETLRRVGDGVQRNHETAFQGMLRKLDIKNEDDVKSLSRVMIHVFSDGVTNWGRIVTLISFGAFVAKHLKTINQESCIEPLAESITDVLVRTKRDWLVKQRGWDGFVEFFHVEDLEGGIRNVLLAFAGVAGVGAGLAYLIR
The target of data set [2] is T2, Bcl-2-related protein A1 (Homo sapiens, UniProt Q16548).
T2 sequence (Q16548 whole entry): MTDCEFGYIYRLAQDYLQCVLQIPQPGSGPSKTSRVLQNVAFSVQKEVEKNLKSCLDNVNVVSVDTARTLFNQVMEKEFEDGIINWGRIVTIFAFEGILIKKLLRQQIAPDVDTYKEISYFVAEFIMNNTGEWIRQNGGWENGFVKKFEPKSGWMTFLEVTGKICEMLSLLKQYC
Kind of data set: Inhibition of human Bfl-1 (1 to 149 residues) expressed in Rosetta-gami (DE3) using biotinylated-BH3 peptide as substrate measured after 2 hrs by DELFIA displacement assay.

Data set [3] in a line: Stability of the compound in pH 7.4 buffer assessed as half life by one-dimensional 1H-NMR analysis. It counts as physicochemical.
In data set [4] the target is T1, Induced myeloid leukemia cell differentiation protein Mcl-1. Kind of data set: Inhibition of human Mcl-1 assessed as Kinact by DELFIA displacement assay. In short, it runs like this: (§1)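 His-tagged hMcl-1 (16 nM) and Eu-N1 anti-6xHis antibody (22.2 ng/well) were pre-bound for 2 h to streptavidin wells coated with biotinylated BIM BH3 peptide (600 ng/mL). Test peptide was then added for 0–40 min at RT, followed by washing, enhancement solution and time-resolved fluorescence at ex 340/em 615 nm. kobs was taken from the slope of % inhibition versus time. Ki and kinact came from a hyperbolic fit of kobs against concentration.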

In data set [5] the test system is A549. Kind of data set: Prevention of thermal denaturation of proteins in human A549 cells assessed as rescue of protein level at 100 uM by Western blotting analysis. It counts as functional, cell-based. In short, it runs like this: (§2)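 Cellular thermal shift: one million A549 cells were plated overnight and treated 1 h with 1% DMSO or 100 μM agent. Cells were harvested, protease inhibitors added, and heated 3 min at various temperatures. After lysis, the supernatant was analysed by western blot for Mcl-1.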

Data set [6] in a line: Stability of the compound in pH 7.4 buffer assessed as intact compound after 3.5 hrs by one-dimensional 1H-NMR analysis. It counts as physicochemical. As to conditions: read-out: Stability.
Data set [7] concerns the target T1, Induced myeloid leukemia cell differentiation protein Mcl-1. Kind of data set: Binding affinity to human Mcl-1 assessed as covalent adduct formation by measuring increase in molecular weight at 100 uM by mass spectrometry analysis.
Data set [8] has the same target. Put plainly: Binding affinity to human Mcl-1 assessed as covalent adduct formation by measuring band shift at 100 uM measured after 2 hrs by SDS-PAGE analysis. The method in brief: (§3)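 Protein (hMcl-1 His-tagged construct, or His-tagged hBfl-1 residues 1–149) at 10 μM was incubated with or without agent at 100 μM for 2 h at room temperature in 25 mM TRIS pH 7.5, 150 mM NaCl, 1 mM DTT. Samples were run on 12% Bis-Tris SDS-PAGE with MOPS running buffer and Coomassie-type stained.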

Data set [9] has the same target. Kind of data set: Inhibition of human Mcl-1 assessed as inhibition constant by DELFIA displacement assay. The method in brief:
as §1

For data set [10], the target named is T3, Bcl-2-related protein A1 (Homo sapiens) (UniProt Q16548).
T3 sequence (whole entry): T2 sequence (Q16548 whole entry)
Put plainly: Binding affinity to human Bfl-1 assessed as covalent adduct formation by measuring band shift at 100 uM measured after 2 hrs by SDS-PAGE analysis. In short, it runs like this:
as §3

The target of data set [11] is T1, Induced myeloid leukemia cell differentiation protein Mcl-1. Put plainly: Degradation of human Mcl-1 in A549 cells assessed as decrease in Mcl-1 protein levels with DMSO for 1 hr by spiking cell lysate assay. Type of data set: cell-based. The method in brief: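 A549 cells (Ham's F-12/GlutaMAX, 10% FBS, PenStrep, 0.5 μg/mL puromycin) were lysed 20 min on ice in Tris pH 7.4/Triton/deoxycholate/SDS/IGEPAL/EDTA buffer with protease and phosphatase inhibitors, then centrifuged. Protein-quantified supernatants were incubated 1 h at 37 °C with DMSO or 100 μM agent. Immunoblot used PVDF, anti-Mcl-1 and anti-β-tubulin (4 °C overnight), and ECL.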

Data set [12] concerns A549. Kind of data set: Induction of decrease in human Mcl-1 level in A549 cells measured up to 100 uM in presence of carfilzomib treated for 2 hrs by Western blot analysis. Type of data set: functional, cell-based. In short, it runs like this: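 A549 cells were treated 2 h with DMSO, 50 or 100 μM agent, with or without 30 min pre-treatment with 1 μM carfilzomib. Lysates were immunoblotted for Mcl-1 and β-tubulin. Densitometry gave Mcl-1 relative to β-tubulin from two independent experiments. Significance was by one-way ANOVA with Dunnett post-test.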
(Immunoblotting shows a protein as a band on a membrane.)

In data set [13] the target is T1, Induced myeloid leukemia cell differentiation protein Mcl-1. Kind of data set: Binding affinity to human Mcl-1 in human A549 cells assessed as denaturation thermal shift at 100 uM by cellular thermal shift assay. It counts as cell-based. The method in brief:
as §2

One may read the IC50 as the concentration that inhibits the measured activity by half. Low values mean greater potency in that assay, high ones weaker potency in that assay. For `CC[C@H](C)[C@H](NC(=O)[C@H](CCCNC(=N)N)NC(=O)[C@H](CCCNC(=N)N)NC(=O)[C@H](CC(C)C)NC(=O)[C@H](CCC(N)=O)NC(=O)[C@H](CCC(=O)O)NC(=O)[C@H](C)NC(=O)[C@@H](NC(=O)[C@H](CNC(=O)c1ccc(S(=O)(=O)F)cc1)NC(C)=O)[C@@H](C)CC)C(=O)NCC(=O)N[C@@H](CC(=O)O)C(=O)N[C@@H](CCCNC(=N)N)C(=O)N[C@@H](Cc1ccccc1)C(N)=O` (Ac-[Dap](Benzoyl(4-SO2F))IAEQLRRIGDRF-NH2), the figures for the concentration for half-maximal inhibition (IC50) in data set [1] and in data set [2] were 94 nM and > 5000 nM, respectively.
Turning to H-AIAEQLRRIGDAF-NH2, the half-inhibitory concentration (IC50) in data set [1] came out at 313 nM.
Same read-out and setting: the figure for H-AIAQALRRIGDAY-OH is > 3600 nM; for `CCCC[C@H](NC(=O)[C@H](C)NC(=O)[C@H](CC(=O)O)NC(=O)CNC(=O)[C@@H](NC(=O)[C@H](CCCNC(=N)N)NC(=O)[C@H](CCCNC(=N)N)NC(=O)[C@H](CC(C)C)NC(=O)[C@H](C)NC(=O)[C@H](CCC(N)=O)NC(=O)[C@H](C)NC(=O)[C@@H](NC(=O)[C@H](C)N)[C@@H](C)CC)[C@@H](C)CC)C(=O)O` (H-AIAQALRRIGDA[Nle]-OH) it is 1600 nM.
Still for that read-out and setting: the figure for H-AIAQALRRIGDAL-OH is 1200 nM; for H-AIAQALRRIGDAF-OH it is 2200 nM.
Molecule `CC[C@H](C)[C@H](NC(=O)[C@H](CCCNC(=N)N)NC(=O)[C@H](CCCNC(=N)N)NC(=O)[C@H](CC(C)C)NC(=O)[C@H](CCO)NC(=O)[C@H](CCC(N)=O)NC(=O)[C@H](C)NC(=O)[C@H](CC(C)C)NC(=O)[C@H](C)N)C(=O)NCC(=O)N[C@@H](CC(=O)O)C(=O)N[C@@H](C)C(=O)N[C@@H](Cc1ccccc1)C(=O)O` (H-ALAQ[hSer]LRRIGDAF-OH) displayed an IC50 in data set [1] of 3000 nM.
Same read-out and setting: the figure for `CCC(NC(=O)[C@H](CCC(N)=O)NC(=O)[C@H](C)NC(=O)[C@@H](NC(=O)[C@H](C)N)[C@@H](C)CC)C(=O)N[C@@H](CC(C)C)C(=O)N[C@@H](CCCNC(=N)N)C(=O)N[C@@H](CCCNC(=N)N)C(=O)N[C@H](C(=O)NCC(=O)N[C@@H](CC(=O)O)C(=O)N[C@@H](C)C(=O)N[C@@H](Cc1ccccc1)C(=O)O)[C@@H](C)CC` (stereo partly specified) (H-AIAQ[ξAbu]LRRIGDAF-OH) is 1300 nM; for H-ALAQALREIGDAR-OH it is > 10000 nM; for Ac-AIAEALRRIGDAF-NH2 it is 261 nM.
For `CC[C@H](C)[C@H](NC(=O)[C@H](CCCNC(=N)N)NC(=O)[C@H](CCCNC(=N)N)NC(=O)[C@H](CC(C)C)NC(=O)[C@H](CCC(N)=O)NC(=O)[C@H](CCC(=O)O)NC(=O)[C@H](C)NC(=O)[C@@H](NC(=O)[C@H](CNC(=O)c1cccc(S(=O)(=O)F)c1)NC(C)=O)[C@@H](C)CC)C(=O)NCC(=O)N[C@@H](CC(=O)O)C(=O)N[C@@H](CCCNC(=N)N)C(=O)N[C@@H](Cc1ccccc1)C(N)=O` (Ac-[Dap](Benzoyl(3-SO2F))IAEQLRRIGDRF-NH2), the IC50 in data set [1] is 23 nM; in [2], > 400 nM.
One may read the half-life as how long it takes for the measured level to halve. What is called Ki is the equilibrium dissociation constant of an inhibitor or competing ligand from its target. Take `CC[C@H](C)[C@H](NC(=O)[C@H](CCCNC(=N)N)NC(=O)[C@H](CCCNC(=N)N)NC(=O)[C@H](CC(C)C)NC(=O)[C@H](CCC(N)=O)NC(=O)[C@H](CCC(=O)O)NC(=O)[C@H](C)NC(=O)[C@@H](NC(=O)[C@H](CNC(=O)c1cc(S(=O)(=O)F)ccc1C)NC(C)=O)[C@@H](C)CC)C(=O)NCC(=O)N[C@@H](CC(=O)O)C(=O)N[C@@H](CCCNC(=N)N)C(=O)N[C@@H](Cc1ccccc1)C(N)=O` (Ac-[Dap](X1)IAEQLRRIGDRF-NH2): in [3], the half-life was > 210 min. Further, the IC50 in [1] was 19.1 nM; in [2] it was > 1000 nM. Moreover, the Kinact in [4] came out at 1.16 min⁻¹. Moreover, the outcome in data set [5] and in data set [10] was inactive. Moreover, in data set [6], the remaining at 3.5 h was > 80%. Moreover, the outcome in data set [7] and in [8] was Active. Besides, in data set [9], the inhibitory constant (Ki) is 37 nM.
Consider `CC[C@H](C)[C@H](NC(=O)[C@H](CCCNC(=N)N)NC(=O)[C@H](CCCNC(=N)N)NC(=O)[C@H](CC(C)C)NC(=O)[C@H](CCC(N)=O)NC(=O)[C@H](CCC(=O)O)NC(=O)[C@H](C)NC(=O)[C@@H](NC(=O)[C@H](CNC(=O)c1cc(S(=O)(=O)F)ccc1OC)NC(C)=O)[C@@H](C)CC)C(=O)NCC(=O)N[C@@H](CC(=O)O)C(=O)N[C@@H](CCCNC(=N)N)C(=O)N[C@@H](Cc1ccccc1)C(N)=O` (Ac-[Dap](Benzoyl(2-OMe,5-SO2F))IAEQLRRIGDRF-NH2), for which the outcome in [11], in data set [5], in data set [13] and in data set [10] was inactive. In addition, the half-life in data set [3] is > 210 min. Besides, the figures for the 50% inhibitory concentration (IC50) in data set [1] and in data set [2] were 23.6 nM and > 250 nM, respectively. In [4], the Kinact was found to be 0.943 min⁻¹. In addition, the remaining at 3.5 h in data set [6] amounted to 100%. The outcome in data set [12], in [7] and in data set [8] was Active. Also, the inhibitory constant (Ki) in [9] amounted to 17 nM.
